CaV13 ICDI inh: Primary screen for inhibitors of IQ motif and Ca2+-dependent inactivation inhibitor domain binding in CACNA1D, Förster resonance energy transfer in living cells, …; HEK cells, CFP/YFP FRET ICDI-IQ, plate reader, 10 min; percent FRET-ratio fall versus neutral wells; inhibition, % at 12.3 µM; hit rate 0.098% among 340,000; AID 743397;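 active = mean replicate inhibition of at least 30% and at least 1% of replicates passing that level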;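 also: 0% = median of the neutral control wells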
TROY signal inh: TROY signaling inhibition; Q293 LMP1-TROYcd NF-kB luciferase reporter, 4 h; inhibition, % at 10 µM; hit rate 0.98% among 360,000;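 active = compounds whose plate-normalised and pattern-corrected inhibition of the luciferase reporter signal at the single screening dose is 50% or more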
Xi reactivation: reactivates the inactive X chromosome in mouse fibroblasts; XiGFP mouse fibroblasts, % GFP-positive cells imaging, 3 d; cells co-treated with 5-aza-dC sensitizer; scaled so ellipticine positive control = 100%; activation, % at 7.58 µM; hit rate 0.055% among 360,000;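 active = mean normalized replicate activation at least 10% and every replicate at or above 10%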;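 also: 0% = median of on-plate neutral control wells and 100% = ellipticine 6 µM median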
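System: SV40-immortalized XiGFP fibroblast cells, line 68-5-11 / Incubation: 3-day compound exposure, then 15 min fixation at room temperature / Compound: single concentration per compound, delivered by pin transfer / Buffer or medium: DMEM plus 5-aza-dC sensitizer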
LGR2 antag: Drosophila LGR2 receptor signaling inhibition. hit rate 0.35% among 380,000. HEK293 LGR2, CRE-luciferase, bursicon-stimulated, 4 h. inhibition, % at 9.99 µM. AID 720647;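 active = drop in luminescence signal, shown as inhibition above about 50% in the replicate tests, limit read from the data, passing the limit was not always enough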;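 also: agonist challenge used bursicon conditioned medium at about half maximal strength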
TWEAK-Fn14 inh: inhibitors of TWEAK-Fn14 interaction signaling; TWEAK-stimulated Fn14 reporter cells, luciferase luminescence, 8 h; inhibition, % at 10 µM; hit rate 2% among 360,000; in the data active = inhibition above about 50%
Starred values were filed as active, the others as inactive; ? = inconclusive; · = not tested or not shown. This is a sample that favours compounds with a hit; in the whole collection about 2% have one here.

SMILES	CaV13 ICDI inh	TROY signal inh	Xi reactivation	LGR2 antag	TWEAK-Fn14 inh
O=C(Nc1cccc(S(=O)(=O)N2CCCC2)c1)c1ccc2c(=O)n3c(nc2c1)CCCCC3	-3	28	0	0	57*
COc1cccc(NC(=O)N(C)C[C@@H]2Oc3ncc(C#Cc4cccnc4)cc3C(=O)N([C@@H](C)CO)C[C@@H]2C)c1	·	·	0	11	·
C#CC(=O)N(c1ccc(OC)cc1OC)C(C(=O)NC1CCCC1)c1cccs1 (configuration not stated)	-6	5	0	97*	37
O=C(Cc1cccc2ccccc12)Nc1ccc(-c2cc3ccccc3oc2=O)cc1	-7	58*	·	·	-12
COCCn1c(=N)c(C(=O)NCCc2ccccc2)cc2c(=O)n3cccc(C)c3nc21	·	16	·	·	-54
CC(C)NC(=O)Nc1ccc2c(c1)C(=O)N([C@@H](C)CO)C[C@H](C)[C@@H](CN(C)S(=O)(=O)c1cccs1)O2	·	·	0	3	·
O=C(/C=C/c1ccccc1)N1CCN(CC(O)COc2ccccc2)CC1 (configuration not stated)	·	54*	·	·	5
COc1ccccc1-[n+]1c(C)cc(/C=C2\Sc3ccccc3N2C)cc1C	19	82*	101*	?	89*
Cc1noc(C)c1NC(=O)N(C)C[C@H]1OCCCC[C@H](C)Oc2ccc(NC(=O)NC3CCCCC3)cc2C(=O)N([C@@H](C)CO)C[C@@H]1C	·	·	0	-18	·
Cc1nc(-c2ccccc2)sc1C(=O)O	-6	-27	0	·	2
N/C(=N\OC(=O)c1ccc(Cl)cc1Cl)c1ccc(Cl)cc1	·	67*	·	·	71*
O=C(Nc1ncc([N+](=O)[O-])s1)c1ccc2c(c1)OCO2	-5	84*	0	91*	103*
O=C(c1cccc(F)c1)N1CC2(C1)[C@@H](c1ccccc1)[C@@H](CO)N2C(=O)C1CCC1	·	·	0	-5	·
COCC#Cc1ccc2c(c1)O[C@@H](CN(C)Cc1ccc3c(c1)OCO3)[C@H](C)CN([C@H](C)CO)S2(=O)=O	·	·	0	-1	·
CC1CC(C)C(=O)C(C(CC2CC(=O)NC(=O)C2)OC(=O)CC(=O)c2ccccc2)C1 (configuration not stated)	-5	40	0	82*	51*
O=C(Nc1cc2ccccc2oc1=O)c1ccccc1	-6	66*	0	89*	90*
O=C(Nc1ccc(Cl)cc1)Nc1nc(-c2ccccc2)cs1	4	-3	0	4	2
C[C@H](CO)N1C[C@H](C)[C@H](CN(C)C(=O)Nc2ccc(F)cc2)Oc2ccc(NC(=O)Nc3ccc4c(c3)OCO4)cc2C1=O	·	·	-1	3	·
Cc1sc2ncnc(Sc3ccccc3C(=O)O)c2c1C	-2	-9	0	13	11
Nc1c(S(=O)(=O)c2cccs2)c2nc3ccccc3nc2n1Cc1ccccc1	-4	41	·	·	17
Cc1nc2sc3c(NCc4ccco4)ncnc3c2c2c1COC(C)(C)C2	·	55*	·	·	87*
O=C(c1cccnc1)N1C[C@@H]2[C@H](c3ccccc31)[C@H](CO)N2C(=O)CN1CCOCC1	·	·	0	-9	·
CCN(CC)CCN(C(=O)c1ccc2c(c1)CCCC2)c1nc2ccc(F)cc2s1	-5	55*	0	1	36
CN(C)C(=O)c1cccc(-c2ccc3nncn3c2)c1	-5	0	0	1	22
COCC(=O)N1CCCCN2[C@H](CO)[C@@H](c3ccc(C#Cc4ccccc4)cc3)[C@@H]2C1	·	·	1	0	·
SMILES	CaV13 ICDI inh	TROY signal inh	Xi reactivation	LGR2 antag	TWEAK-Fn14 inh
COc1ccc(-c2cc3cc(F)ccc3cn2)cc1	-5	-55	0	-10	24
C=CC(=O)Nc1cccc(Nc2nc(N[C@H]3CC[C@H](N(C)C)CC3)nc3c2ncn3C(C)C)c1	·	77*	·	·	99*
Cc1ccc(O)c(N=Cc2cc(Cc3ccccc3)cc([N+](=O)[O-])c2O)c1	-5	52*	0	-19	4
O=C(Nc1cccc(S(=O)(=O)N2CCCCCC2)c1)c1cc(=O)c2ccccc2o1	-2	20	0	23	63*
CCCCCCCCC(c1nc2ccccc2[nH]1)N1CCN=C1c1cc2ccccc2[nH]1 (configuration not stated)	-3	-5	0	80*	13
CC(C)CC#Cc1ccc2c(c1)O[C@@H](CN(C)C(=O)c1cnccn1)[C@@H](C)CN([C@@H](C)CO)S2(=O)=O	·	·	-2	-1	·

Screening results as filed in PubChem.
